Bioassay records (PubChem)
ABHD4 inh: ABHD4 inhibitors, primary screen, biochemical, fluorescence polarization, mouse; (Lyso)-N-acylphosphatidylethanolamine lipase (Mus musculus), Q8VD66; purified mABHD4, FP-Rh probe fluorescence polarization; inhibition, % at 8.92 µM; 0.54% of 370,000 active; AID 720543, 2013;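 active = inhibition exceeding the mean over every tested compound plus 3 SD, cut at about 30% in these data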
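Test system: mABHD4 protein | Buffer or medium: HEPES pH 7.0 buffer, 150 mM NaCl, 0.01% Pluronic F-127 | Probe or stimulus: FP-Rh fluorescent activity-based probe, added after compound pre-incubation | Timing: Pre-incubation 45 min, probe exposure 60 min, at 25 °C | Technique: Fluorescence polarization, excitation 525 nm, emission 598 nm, BODIPY TMR filters | Repeats: Single well per compound (singlicate)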
SIAE primary: human SIAE inhibitors, primary screen, biochemical, fluorescence polarization, FP-Rh probe, 1536-well HTS; SIAE FP-Rh probe binding; inhibition, % at 9.66 µM; 0.69% of 370,000 active;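 active = inhibition above a cutoff: mean of compounds within the control limits plus 3 SD of those, cut at about 17% in these data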
Target sequence (Q9HAT2 whole entry, looked up): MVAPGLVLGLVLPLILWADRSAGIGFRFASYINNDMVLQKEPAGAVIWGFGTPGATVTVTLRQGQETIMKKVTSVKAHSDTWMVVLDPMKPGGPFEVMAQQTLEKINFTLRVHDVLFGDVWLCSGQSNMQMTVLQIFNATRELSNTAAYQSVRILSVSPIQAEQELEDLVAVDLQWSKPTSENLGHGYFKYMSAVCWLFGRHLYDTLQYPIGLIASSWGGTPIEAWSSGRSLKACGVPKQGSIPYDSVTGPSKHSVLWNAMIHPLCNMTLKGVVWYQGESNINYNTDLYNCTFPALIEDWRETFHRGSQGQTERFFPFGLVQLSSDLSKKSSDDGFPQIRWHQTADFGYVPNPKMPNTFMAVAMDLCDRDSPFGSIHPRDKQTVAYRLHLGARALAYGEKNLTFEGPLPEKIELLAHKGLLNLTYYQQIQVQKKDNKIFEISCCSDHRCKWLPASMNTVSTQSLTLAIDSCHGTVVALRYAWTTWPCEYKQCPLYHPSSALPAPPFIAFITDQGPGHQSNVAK
TCR CD3 inh: inhibitors of human TCR-CD3 interaction, primary screen, biochemical, fluorescence, TAMRA-labeled TCR probe; inhibition, % at 9.4 µM; 0.37% of 360,000 active; T-cell receptor (TCR); AID 651800, 2012; in the data active = inhibition above about 19%;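 also: recombinant mutant TCR 2C K166C tagged with TAMRA read by polarization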
HTRA1 inhibitor: HTRA1 serine protease inhibitors, primary screen, biochemical, fluorescence polarization, HTS | Q92743 | recombinant HTRA1, FP-rhodamine activity-based probe | inhibition, % at 5.96 µM | 0.5% of 340,000 active | AID 504803, 2011; in the data active = inhibition above about 36%
pPAFAH inh: pPAFAH enzyme inhibitors, primary screen, biochemical, fluorescence polarization, human; AID 463082, 2010; inhibition, % at 3.39 µM; 1.5% of 330,000 active; recombinant pPAFAH, FP-rhodamine probe fluorescence polarization; Platelet-activating factor acetylhydrolase (Homo sapiens), Q13093;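 active = inhibition above the mean inhibition across the screen plus 3 SD, cut at about 25% in these data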;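 also: inhibitors block binding of the rhodamine activity-based probe so polarization drops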
SIAE inh conf: human SIAE inhibitors, retest, confirmation, biochemical, fluorescence polarization, FP-Rh probe, triplicate; shares compounds with SIAE primary; AID 1117263, 2014; 13% of 2,300 active; inhibition, % at 9.66 µM; SIAE FP-Rh activity-based probe;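 active = mean inhibition of the replicates above the hit cutoff set in the primary screen, cut at about 17% in these data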;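 also: inhibitors lower polarization as more probe stays unbound to SIAE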
Large screens that a line does not name were inactive (follow-up assays come after a bar, where shown). This is a sample that favours compounds with a hit; in the whole collection about 2.3% have one here.

COCCn1c(C)cc(C2=NNC(=NC3CC3)SC2)c1C	SIAE primary 25.0 | SIAE inh conf inactive
O=C(CSc1nnc(COc2ccccc2)n1-c1ccccc1)Nc1ccc2c(c1)OCO2	none (no result: TCR CD3 inh, HTRA1 inhibitor, pPAFAH inh)
CCOC(=O)[C@]12CCCC=C1N(Cc1ccc(OC)cc1)C(=O)[C@@H]2CC(=O)NCc1ccc(OC)c(OC)c1	none (no result: TCR CD3 inh, HTRA1 inhibitor, pPAFAH inh)
CCCCOCCCNC(=O)C[C@H]1C[C@@]2(C(=O)OC)C(=C[C@H](C3CCCC3)O[C@@H]2C)N(Cc2ccco2)C1=O	none (no result: TCR CD3 inh, HTRA1 inhibitor, pPAFAH inh)
COc1ccc(-n2c(SCC(=O)Nc3ccc4c(c3)OCO4)nc3sc4c(c3c2=O)CCCC4)cc1	none (no result: TCR CD3 inh, HTRA1 inhibitor, pPAFAH inh)
COc1cc(OC)c2cc(C(=O)N/N=C/c3ccccc3O)[nH]c2c1	SIAE primary 25 | SIAE inh conf inactive
Oc1ccc(/C=N/Nc2ccc3ccccc3c2)c(O)c1	SIAE primary 21.5, pPAFAH inh 25.3 | SIAE inh conf inactive
CC(=O)Nc1ccc(CNc2nc(NC(C)C)nc3cc(-c4ccccc4)sc23)cc1	SIAE primary 54.9 (no result: HTRA1 inhibitor, pPAFAH inh) | SIAE inh conf 53.3
O=C(Nc1ccccc1N1CCOCC1)c1cc(-c2ccncc2)nc2ccccc12	SIAE primary 22.0 | SIAE inh conf inactive
CCCC(=O)NC(c1ccc(N(C)C)cc1)c1ccc2cccnc2c1O (stereo not drawn)	none
Nc1cc2sc(-c3ccc(C(=O)O)cc3)nc2cc1Cl	none
CC(=O)Nc1ccc(N/C=C/C(=O)c2ccco2)cc1	none
CN(C)c1ccc(NC(=O)CSc2nnc(C3CCCCC3)n2N)cc1	SIAE primary 20.3 | SIAE inh conf inactive
CCOc1ccc(S(=O)(=O)NCCC(=O)OCN2C(=O)c3ccccc3C2=O)cc1	SIAE primary 17.9 | SIAE inh conf inactive
O=C(O)CSc1nnc(Nc2ccccc2)n1-c1ccccc1	SIAE primary 18.2 | SIAE inh conf inactive
Cc1ccnc(NC(c2cccnc2)c2ccc3cccnc3c2O)c1 (stereo not drawn)	none
CCOC(=O)C1CCCN(S(=O)(=O)c2cc3c(cc2Br)CCN3C(=O)CC)C1 (stereo not drawn)	none (no result: TCR CD3 inh, HTRA1 inhibitor, pPAFAH inh)
O=C1c2cccc3cccc(c23)C(=O)N1/N=C/c1ccc(O)cc1O	none
Cc1ccc(CS(=O)Cc2ccc(C(=O)N3CCN(c4cccc(C)c4C)CC3)o2)cc1 (stereo not drawn)	none (no result: pPAFAH inh)
CCOc1ccc(/C=C2/SC(=O)NC2=S)cc1	SIAE primary active | SIAE inh conf inactive
CCOc1ccc(OCC)c(NC(=O)Nc2ccc3c(c2)N(C)C(=O)CS3)c1	SIAE primary 22 | SIAE inh conf inactive
COc1cc(SSc2cc(OC)cc([N+](=O)[O-])c2N)c(N)c([N+](=O)[O-])c1	SIAE primary 25.0 | SIAE inh conf inactive
CCCCCCn1c(N(CC)CC)nc2c1c(=O)[nH]c(=O)n2C	SIAE primary 22.7 | SIAE inh conf inactive
O=C(O)c1ccc(Nc2cccc(F)c2)c([N+](=O)[O-])c1	SIAE primary 20.4 | SIAE inh conf inactive
CC(CCc1ccccc1)NC(=O)CSc1cccc[n+]1[O-] (stereo not drawn)	SIAE primary 19 | SIAE inh conf inactive
O=[N+]([O-])c1cc(Br)c(Nc2ccccc2)c([N+](=O)[O-])c1	none
COC(=O)c1ccccc1N(C)S(=O)(=O)c1cc2c3c(c1)CCC(=O)N3CCC2	SIAE primary 32.2 | SIAE inh conf inactive
O=C(Nc1ccc(F)cc1)N1CCCCCC1	SIAE primary 17.8 | SIAE inh conf inactive
CCC(C)N1C(=O)CN(C2CCCCCC2)C(=O)C1c1ccccc1F (stereo not drawn)	SIAE primary 19.3 | SIAE inh conf inactive
CN(C(=O)CSc1nc2sc3c(c2c(=O)n1C)CCC3)C1CCS(=O)(=O)C1 (stereo not drawn)	SIAE primary 19 | SIAE inh conf inactive
Cc1ccccc1C(=O)N=c1c(C#N)cc2c(=O)n3cccc(C)c3nc2n1Cc1ccco1	none (no result: ABHD4 inh, SIAE primary, TCR CD3 inh, HTRA1 inhibitor)
COC(=O)CC1=NN(c2ccc(OC)cc2)C(=O)/C1=C\c1ccc(Cl)cc1	SIAE primary 17.2 | SIAE inh conf inactive
COc1ccc(NC(=S)NC(=O)/C=C/c2ccco2)cc1	none
CSC[C@@H]1NC(=S)N(c2ccc(C)cc2)C1=O	SIAE primary 52 | SIAE inh conf inactive
CCOc1ccc(/C=N/NC(=O)c2cc3c(OC)cc(OC)c(OC)c3[nH]2)cc1	SIAE primary 31 | SIAE inh conf 17
COc1ccc2[nH]c3c(c2c1)CCN[C@]31C(=O)N(c2ccccc2)c2ccccc21	none (no result: TCR CD3 inh, HTRA1 inhibitor, pPAFAH inh)
COC(=O)[C@]12C[C@H](CC(=O)NCCCN3CCCC3=O)C(=O)N(CCc3ccc(OC)c(OC)c3)C1=C[C@H](C(C)C)O[C@@H]2C1CC1	none (no result: TCR CD3 inh, HTRA1 inhibitor, pPAFAH inh)
Cc1ccc(C(=O)OCC(=O)NC(C)c2ccccc2)s1 (stereo not drawn)	none
O=C(CCc1ccccc1)Nc1cccc(S(=O)(=O)N2CCOCC2)c1	SIAE primary 24.7 | SIAE inh conf inactive
O=C(Nc1ccc(F)cc1F)Nc1csc2ccccc12	none (no result: HTRA1 inhibitor)
Cc1nnc(N(C)C(=O)c2ccccn2)s1	SIAE primary 31.8 | SIAE inh conf inactive
CN1CCC(=NNC(=O)CN(c2cccc([N+](=O)[O-])c2)S(=O)(=O)c2ccccc2)CC1	SIAE primary 22.6 | SIAE inh conf inactive
CCCCCC(=O)N1C[C@H](n2cc(-c3ccc(F)cc3)nn2)[C@@H](O)C[C@@H]1c1ccc(Cl)cc1	none (no result: pPAFAH inh)
C[C@H]1CCCN1c1cccc2c1S(=O)(=O)N1CC[C@H](C1)O2	none (no result: TCR CD3 inh, HTRA1 inhibitor, pPAFAH inh)
CC1=C(C(=O)Nc2ccc(C)cc2)C(c2ccco2)NC(=O)N1 (stereo not drawn)	SIAE primary 23 | SIAE inh conf inactive
Cc1ccc(/C=C(\C#N)C(=O)NCC2CCCO2)o1 (stereo not drawn)	none
O=C(Nc1ccc(F)cc1)OCc1cn(Cc2cc(F)cc(F)c2)nn1	none (no result: TCR CD3 inh, HTRA1 inhibitor, pPAFAH inh)
COC(=O)C(C(=O)OC)C1OC23CN(S(=O)(=O)c4ccc(C)cc4)C=CC2(C)C3c2ccccc21 (stereo not drawn)	none (no result: TCR CD3 inh, HTRA1 inhibitor, pPAFAH inh)
CC1=CC(C)(C)N2C(=O)C3(NCCc4c3[nH]c3ccccc43)c3cccc1c32 (stereo not drawn)	SIAE primary 17.9 | SIAE inh conf inactive
COc1ccc(S(=O)(=O)n2nc(OC(=O)C3CCCCC3)cc2N)cc1	SIAE primary 43.3 | SIAE inh conf 49.6
O=C(NNc1nc2ccccc2o1)c1ccccc1	SIAE primary 17.7 (no result: HTRA1 inhibitor) | SIAE inh conf inactive
OC(c1ccccc1)(c1ccccc1)C1CCN(CCCOc2ccncc2)CC1	SIAE primary 21.8 (no result: HTRA1 inhibitor, pPAFAH inh) | SIAE inh conf inactive
C=CCNc1nc(NCCCN2CCCC2=O)c2sc(-c3ccccc3)cc2n1	none (no result: HTRA1 inhibitor, pPAFAH inh)
COC(=O)CN1CCN(C(=O)c2csc(N3CCOCC3)n2)CC1	none (no result: TCR CD3 inh, HTRA1 inhibitor, pPAFAH inh)
COc1ccc(Cl)cc1NC(=S)N1CCN(C(=O)c2ccco2)CC1	SIAE primary 39.3 | SIAE inh conf inactive
